Test results: ChEMBL document CHEMBL4689842, “EUbOPEN Chemogenomics Library wave 1” (2021)

Tested on: HEK-293T
Assay: Multiplex assay against HEK293T;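 as to Population Tubulin-Different-Phenotype (%): share of the cells with healthy nuclei that show this phenotype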
Type: toxicity, cell-based
Settings: human
Summary of the method: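 On a CQ1 microscope at 37°C and 5% CO2, live cells were imaged after compound addition. They had been stained at seeding with Hoechst33342, BioTracker Green Microtubule Cytoskeleton Dye, MitoTracker Red and Annexin V Alexa Fluor 680. CellPathfinder machine-learning gating assigned cells to Hoechst high-intensity objects or normal cells, normal cells to healthy, pyknosed or fragmented nuclei, and pyknosed cells to mitotic or apoptotic. Tubulin, mitochondrial-mass and membrane-permeability phenotypes are per cents of healthy-nucleus cells.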

[1] = 12 h, 1 µM, compound concentration 1 uM, replicate 1
[2] = 12 h, 1 µM, compound concentration 1 uM, replicate 2
[3] = 12 h, 10 µM, compound concentration 10 uM, replicate 1
[4] = 12 h, 10 µM, compound concentration 10 uM, replicate 2
[5] = 24 h, 1 µM, compound concentration 1 uM, replicate 1
[6] = 24 h, 1 µM, compound concentration 1 uM, replicate 2
[7] = 24 h, 10 µM, compound concentration 10 uM, replicate 1
[8] = 24 h, 10 µM, compound concentration 10 uM, replicate 2
[9] = 48 h, 1 µM, compound concentration 1 uM, replicate 1
[10] = 48 h, 1 µM, compound concentration 1 uM, replicate 2
[11] = 48 h, 10 µM, compound concentration 10 uM, replicate 1
[12] = 48 h, 10 µM, compound concentration 10 uM, replicate 2

c1cn2cc(-c3ccc4cn[nH]c4c3)nc(Nc3ccc(N4CCOCC4)cc3)c2n1 [ENTOSPLETINIB]
Population Apoptotic (%) [1]: 54%
Population Fragmented Nuclei (%) [1]: 8%
Population Healthy Nuclei (%) [1]: 40%
Population Hoechst High Intensity Objects (%) [1]: 16%
Population Membrane Permeable-Phenotype (%) [1]: 0%
Population Mitochondria Different-Phenotype (%) [1]: 95%
Population Mitotic Cells (%) [1]: 45%
Population Normal (%) [1]: 83%
Population Pyknosed Nuclei (%) [1]: 50%
Population Tubulin-Different-Phenotype (%) [1]: 74%
Total Cell Count [1]: 207
Population Apoptotic (%) [2]: 22%
Population Fragmented Nuclei (%) [2]: 2%
Population Healthy Nuclei (%) [2]: 36%
Population Hoechst High Intensity Objects (%) [2]: 4%
Population Membrane Permeable-Phenotype (%) [2]: 10%
Population Mitochondria Different-Phenotype (%) [2]: 57%
Population Mitotic Cells (%) [2]: 77%
Population Normal (%) [2]: 95%
Population Pyknosed Nuclei (%) [2]: 60%
Population Tubulin-Different-Phenotype (%) [2]: 57%
Total Cell Count [2]: 197
Population Apoptotic (%) [3]: 41%
Population Fragmented Nuclei (%) [3]: 77%
Population Healthy Nuclei (%) [3]: 6%
Population Hoechst High Intensity Objects (%) [3]: 27%
Population Membrane Permeable-Phenotype (%) [3]: 8%
Population Mitochondria Different-Phenotype (%) [3]: 89%
Population Mitotic Cells (%) [3]: 58%
Population Normal (%) [3]: 72%
Population Pyknosed Nuclei (%) [3]: 16%
Population Tubulin-Different-Phenotype (%) [3]: 81%
Total Cell Count [3]: 1068
Population Apoptotic (%) [4]: 35%
Population Fragmented Nuclei (%) [4]: 52%
Population Healthy Nuclei (%) [4]: 8%
Population Hoechst High Intensity Objects (%) [4]: 22%
Population Membrane Permeable-Phenotype (%) [4]: 7%
Population Mitochondria Different-Phenotype (%) [4]: 85%
Population Mitotic Cells (%) [4]: 64%
Population Normal (%) [4]: 77%
Population Pyknosed Nuclei (%) [4]: 38%
Population Tubulin-Different-Phenotype (%) [4]: 85%
Total Cell Count [4]: 431
Population Apoptotic (%) [5]: 43%
Population Fragmented Nuclei (%) [5]: 6%
Population Healthy Nuclei (%) [5]: 52%
Population Hoechst High Intensity Objects (%) [5]: 15%
Population Membrane Permeable-Phenotype (%) [5]: 6%
Population Mitochondria Different-Phenotype (%) [5]: 93%
Population Mitotic Cells (%) [5]: 56%
Population Normal (%) [5]: 84%
Population Pyknosed Nuclei (%) [5]: 41%
Population Tubulin-Different-Phenotype (%) [5]: 72%
Total Cell Count [5]: 227
Population Apoptotic (%) [6]: 24%
Population Fragmented Nuclei (%) [6]: 4%
Population Healthy Nuclei (%) [6]: 60%
Population Hoechst High Intensity Objects (%) [6]: 2%
Population Membrane Permeable-Phenotype (%) [6]: 5%
Population Mitochondria Different-Phenotype (%) [6]: 48%
Population Mitotic Cells (%) [6]: 75%
Population Normal (%) [6]: 97%
Population Pyknosed Nuclei (%) [6]: 35%
Population Tubulin-Different-Phenotype (%) [6]: 61%
Total Cell Count [6]: 259
Population Apoptotic (%) [7]: 33%
Population Fragmented Nuclei (%) [7]: 75%
Population Healthy Nuclei (%) [7]: 8%
Population Hoechst High Intensity Objects (%) [7]: 28%
Population Membrane Permeable-Phenotype (%) [7]: 11%
Population Mitochondria Different-Phenotype (%) [7]: 85%
Population Mitotic Cells (%) [7]: 66%
Population Normal (%) [7]: 71%
Population Pyknosed Nuclei (%) [7]: 15%
Population Tubulin-Different-Phenotype (%) [7]: 75%
Total Cell Count [7]: 988
Population Apoptotic (%) [8]: 40%
Population Fragmented Nuclei (%) [8]: 51%
Population Healthy Nuclei (%) [8]: 12%
Population Hoechst High Intensity Objects (%) [8]: 20%
Population Membrane Permeable-Phenotype (%) [8]: 4%
Population Mitochondria Different-Phenotype (%) [8]: 88%
Population Mitotic Cells (%) [8]: 59%
Population Normal (%) [8]: 79%
Population Pyknosed Nuclei (%) [8]: 35%
Population Tubulin-Different-Phenotype (%) [8]: 93%
Total Cell Count [8]: 430
Population Apoptotic (%) [9]: 43%
Population Fragmented Nuclei (%) [9]: 10%
Population Healthy Nuclei (%) [9]: 71%
Population Hoechst High Intensity Objects (%) [9]: 7%
Population Membrane Permeable-Phenotype (%) [9]: 1%
Population Mitochondria Different-Phenotype (%) [9]: 56%
Population Mitotic Cells (%) [9]: 56%
Population Normal (%) [9]: 92%
Population Pyknosed Nuclei (%) [9]: 17%
Population Tubulin-Different-Phenotype (%) [9]: 45%
Total Cell Count [9]: 307
Population Apoptotic (%) [10]: 18%
Population Fragmented Nuclei (%) [10]: 6%
Population Healthy Nuclei (%) [10]: 74%
Population Hoechst High Intensity Objects (%) [10]: 2%
Population Membrane Permeable-Phenotype (%) [10]: 5%
Population Mitochondria Different-Phenotype (%) [10]: 21%
Population Mitotic Cells (%) [10]: 81%
Population Normal (%) [10]: 97%
Population Pyknosed Nuclei (%) [10]: 19%
Population Tubulin-Different-Phenotype (%) [10]: 55%
Total Cell Count [10]: 378
Population Apoptotic (%) [11]: 23%
Population Fragmented Nuclei (%) [11]: 64%
Population Healthy Nuclei (%) [11]: 18%
Population Hoechst High Intensity Objects (%) [11]: 25%
Population Membrane Permeable-Phenotype (%) [11]: 6%
Population Mitochondria Different-Phenotype (%) [11]: 43%
Population Mitotic Cells (%) [11]: 76%
Population Normal (%) [11]: 74%
Population Pyknosed Nuclei (%) [11]: 16%
Population Tubulin-Different-Phenotype (%) [11]: 57%
Total Cell Count [11]: 913
Population Apoptotic (%) [12]: 26%
Population Fragmented Nuclei (%) [12]: 47%
Population Healthy Nuclei (%) [12]: 25%
Population Hoechst High Intensity Objects (%) [12]: 20%
Population Membrane Permeable-Phenotype (%) [12]: 4%
Population Mitochondria Different-Phenotype (%) [12]: 71%
Population Mitotic Cells (%) [12]: 73%
Population Normal (%) [12]: 79%
Population Pyknosed Nuclei (%) [12]: 27%
Population Tubulin-Different-Phenotype (%) [12]: 93%
Total Cell Count [12]: 444
